The experiment concerns the target Cannabinoid receptor 1 (Rattus norvegicus, UniProt P20272). As to the kind of experiment: Displacement of [3H]SR141716 from CB1 receptor in rat cerebellum homogenate. It counts as tissue-based. The method, boiled down: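 Competition binding against [3H]SR141716 in rat cerebellum homogenates. Each concentration was run in triplicate, and each experiment was repeated three times. Data were fitted by non-linear regression, and values are mean ± SEM of three experiments.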
Background: Loss of bound radioactivity is the signal in a displacement assay; it reports binding, not function.
Chain of Cannabinoid receptor 1 (P20272 whole entry): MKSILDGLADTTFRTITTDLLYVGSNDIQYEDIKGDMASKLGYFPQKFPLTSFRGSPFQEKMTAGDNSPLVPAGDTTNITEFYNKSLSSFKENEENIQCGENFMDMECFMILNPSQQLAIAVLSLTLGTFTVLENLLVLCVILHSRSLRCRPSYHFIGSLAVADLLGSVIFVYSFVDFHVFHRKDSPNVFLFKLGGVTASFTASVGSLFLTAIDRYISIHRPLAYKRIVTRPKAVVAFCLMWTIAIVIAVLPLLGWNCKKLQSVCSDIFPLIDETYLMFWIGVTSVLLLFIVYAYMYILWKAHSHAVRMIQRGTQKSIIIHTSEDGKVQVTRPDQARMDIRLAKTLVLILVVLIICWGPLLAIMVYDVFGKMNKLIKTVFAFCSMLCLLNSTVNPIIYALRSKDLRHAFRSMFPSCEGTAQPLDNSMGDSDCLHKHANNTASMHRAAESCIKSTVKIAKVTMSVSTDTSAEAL
For orientation: Ki means the dissociation constant of the complex between target and ligand, obtained from inhibition or displacement. Low readings indicate a stronger hold on the target, high ones a looser hold on the target. `CCCOC(=O)c1nnn(-c2ccc(Cl)cc2Cl)c1-c1ccc(Cl)cc1` registered a Ki of 4.6 nM. That is a single-digit nanomolar value.
The value for `COC(=O)c1nnn(-c2ccc(Cl)cc2)c1-c1ccc(Cl)cc1` was 4400 nM.
The figure for `O=C(OCc1ccccc1)c1nnn(-c2ccc(Cl)cc2Cl)c1-c1ccc(Cl)cc1` is 97 nM.
The figure for `Clc1ccc(-c2cnnn2-c2ccc(Cl)cc2Cl)cc1` is 1420 nM.
`Clc1ccc(-c2cnnn2-c2ccc(Cl)cc2)cc1` returned a Ki of 6900 nM.
The figure for `O=C(NN1CCCCC1)c1nnn(-c2ccc(Cl)cc2Cl)c1-c1ccc(Cl)cc1` is 590 nM; for `O=C(OC1CCCCC1)c1nnn(-c2ccc(Cl)cc2Cl)c1-c1ccc(Cl)cc1` it is 240 nM.
The figure for `COC(=O)c1nnn(-c2ccc(Cl)cc2Cl)c1-c1ccc(Cl)cc1` is 66 nM; for `O=C(Oc1ccccc1)c1nnn(-c2ccc(Cl)cc2Cl)c1-c1ccc(Cl)cc1` it is 11 nM.
The figure for `CCOC(=O)c1nnn(-c2ccc(Cl)cc2Cl)c1-c1ccc(Cl)cc1` is 180 nM.
